In PubChem BioAssay AID1617 (Sanford-Burnham Center for Chemical Genomics, 2009):
Active and inactive are the calls of the source.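 How the source made its calls: active means compound at least 90% bound to plasma protein at 1 µM; inactive means the rest.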

Test system: human plasma protein binding, RED dialysis, LC/MS/MS
Experiment: human plasma protein binding, late-stage follow-up, ADME assay, biochemical, rapid equilibrium dialysis, LC/MS/MS (AID 1617)
Conditions: stronger effect = higher value
Method in brief: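 Material: Compound-spiked plasma dialysed against buffer by equilibrium dialysis. Times: 4 h dialysis, 37 °C, shaken. Read-out: percent bound, 100 minus free percentage from buffer-to-plasma concentration ratio. Compound dosing: two single doses, 1 and 10 µM final, 0.1% DMSO. Medium: Isotonic PBS pH 7.4 as dialysis buffer. Detection: LC/MS/MS of both chamber aliquots.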

plasma protein bound (at 1 µM): 27.9% (inactive)
plasma protein bound (percent bound, at 10 µM): 16.8%
SMILES: Cc1cc(OCC(=O)Nc2ncn[nH]2)ccc1Cl
